# Test results: ChEMBL document CHEMBL2380289, “Ligand based approach to L-type calcium channel by imidazo[2,1-b]thiazole-1,4-dihydropyridines: from heart activity to brain affinity” (J Med Chem, 2013)
# What was measured:
# [1] = Displacement of [3H]-PN200-110 from L-type calcium channel dihydropyridine binding site in Wistar rat cortex homogenate after 60 mins by liquid scintillation spectometric analysis; assay type: tissue-based
# Summary of the method: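 Competition binding on rat cortex homogenate with (+)-[5-methyl-3H]PN200-110. Compounds are dissolved in DMSO as 10⁻² M stocks and diluted in buffer. Six displacer concentrations are tested, each in triplicate. IC50 is obtained by −log probit analysis and Ki by the Prusoff method. Values are mean ± SEM of 3−5 separate experiments done in triplicate.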
# Rattus norvegicus = species on record: Rattus norvegicus; assay: Displacement of [3H]-PN200-110 from L-type calcium channel dihydropyridine binding site in Wistar rat cortex homogenate at 100 uM after 60 mins by liquid scintillation spectometric analysis relative to control; assay type: tissue-based
# Summary of the method: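 Binding on rat cortex homogenate using (+)-[5-methyl-3H]PN200-110. The read-out is percent of maximal radioligand displacement at 100 μM test compound. Compounds are made up as 10⁻² M DMSO stocks and diluted in buffer. Values are from 3−5 separate experiments done in triplicate.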
# Cavia porcellus [2] = species on record: Cavia porcellus; assay: Displacement of [3H]-PN200-110 from L-type calcium channel in Hartley guinea pig ventricular membrane […] after 90 mins relative to control
# [3] = Displacement of [3H]-PN200-110 from L-type calcium channel in Hartley guinea pig atrial membrane after 90 mins; assay type: cell membranes, Cavia porcellus, Cardiac atrium
# Summary of the method: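 Guinea pig atrial membranes are labelled at the 1,4-DHP site with (+)-[5-methyl-3H]PN200-110 at 0.5 nM. Competitor is added over 0.001−100 μM from 10⁻² M DMSO stocks diluted in buffer. Results are given as IC50 and Ki, mean ± SEM. Student's t-test is applied with P<0.001.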
# Cavia porcellus [4] = species on record: Cavia porcellus; assay: Displacement of [3H]-PN200-110 from L-type calcium channel in Hartley guinea pig atrial membrane at 100 uM after 90 mins relative to control; assay type: cell membranes; settings: Cardiac atrium
# HEK293 = assay: Displacement of [3H]-PN200-110 from voltage-gated calcium channel subunit alpha Cav1.2a (unknown origin) expressed in HEK293 cells at 100 uM after 90 mins by liquid scintillation counting analysis relative to control; assay type: cell-based; settings: Homo sapiens
# [5] = Displacement of [3H]-PN200-110 from voltage-gated calcium channel subunit alpha Cav1.2a (unknown origin) expressed in HEK293 cells after 90 mins by liquid scintillation counting analysis; assay type: cell-based, Homo sapiens
# Summary of the method: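 Intact HEK-293 cells stably transfected with a rabbit Cav1.2a (α1c-a) plasmid are used. They are incubated with 0.5 nM (+)-[5-methyl-3H]PN200-110 plus competitor at 0.001−100 μM, from 10⁻² M DMSO stocks diluted in buffer. IC50 values are given as mean ± SEM.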
# [6] = Displacement of [3H]-PN200-110 from L-type calcium channel in Hartley guinea pig ventricular membrane […] after 90 mins; design: species or system Cavia porcellus
# Ileum [7] = assay: Relaxant activity in potassium depolarized guinea pig ileum longitudinal smooth muscle assessed as inhibition of calcium-induced contraction; assay type: functional, tissue-based; settings: Cavia porcellus
# Summary of the method: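 K⁺-depolarized (80 mM) guinea pig ileum longitudinal smooth muscle is used. Calcium-induced contraction is measured with cumulative compound addition.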
# Ileum [8] = assay: Relaxant activity in potassium depolarized guinea pig ileum longitudinal smooth muscle assessed as inhibition of calcium-induced contraction at 5x10'-7 M relative to control; assay type: functional, Cavia porcellus; design: scale not given: the % may be the effect or the level left
# Aorta [9] = assay: Relaxant activity in potassium depolarized guinea pig aortic strips assessed as inhibition of calcium-induced contraction at 10^-4 M relative to control; assay type: functional, Cavia porcellus; design: scale not given: the % may be the effect or the level left
# Summary of the method: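 Guinea pig aortic strips and ileum longitudinal smooth muscle are depolarized with 80 mM K⁺. The read-out is percent inhibition of calcium-induced contraction. Aorta is tested at 10⁻⁴ M and ileum at 10⁻⁵ M.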
# [10] = Negative chronotropic activity in guinea pig right atrium assessed as decrease in atrial rate; assay type: functional, tissue-based; settings: Cavia porcellus, Cardiac atrium
# Summary of the method: (§1)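 Isolated guinea pig atria are used, with left atria driven at 1 Hz. Compounds are added cumulatively. EC50 is derived from log concentration−response curves by Litchfield–Wilcoxon probit analysis, n = 6−7. EC50 is not calculated when the maximal effect is below 50%.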
# [11] = Negative chronotropic activity in guinea pig right atrium assessed as decrease in atrial rate at 10^-5 M relative to control; assay type: functional, Cavia porcellus, Cardiac atrium; design: scale not given: the % may be the effect or the level left
# [12] = Negative inotropic activity in guinea pig left atrium assessed as decrease in developed tension at 10^-4 M relative to control; assay type: functional, Cavia porcellus, Cardiac atrium; design: scale not given: the % may be the effect or the level left
# [13] = Negative inotropic activity in guinea pig left atrium assessed as decrease in developed tension; assay type: functional, tissue-based; settings: Cavia porcellus, Cardiac atrium; summary of the method: as §1
# Ileum [14] = assay: Relaxant activity in potassium depolarized guinea pig ileum longitudinal smooth muscle assessed as inhibition of calcium-induced contraction at 10^-7 M relative to control; assay type: functional, Cavia porcellus; design: scale not given: the % may be the effect or the level left
# [15] = Negative chronotropic activity in guinea pig right atrium assessed as decrease in atrial rate at 5x10'-6 M relative to control; assay type: functional, Cavia porcellus, Cardiac atrium; design: scale not given: the % may be the effect or the level left
# Aorta [16] = assay: Relaxant activity in potassium depolarized guinea pig aortic strips assessed as inhibition of calcium-induced contraction at 5x10'-5 M relative to control; assay type: functional, Cavia porcellus; design: scale not given: the % may be the effect or the level left
# [17] = Selectivity ratio of EC50 for negative chronotropic activity in guinea pig right atrium to EC50 for negative inotropic activity in guinea pig left atrium; assay type: functional, Cavia porcellus, Cardiac atrium
# Ileum [18] = assay: Relaxant activity in potassium depolarized guinea pig ileum longitudinal smooth muscle assessed as inhibition of calcium-induced contraction at 10^-4 M relative to control; assay type: functional, Cavia porcellus; design: scale not given: the % may be the effect or the level left
# [19] = Negative chronotropic activity in guinea pig right atrium assessed as decrease in atrial rate at 5x10'-5 M relative to control; assay type: functional, Cavia porcellus, Cardiac atrium; design: scale not given: the % may be the effect or the level left
# [20] = Negative inotropic activity in guinea pig left atrium assessed as decrease in developed tension at 10^-6 M relative to control; assay type: functional, Cavia porcellus, Cardiac atrium; design: scale not given: the % may be the effect or the level left
# Ileum [21] = assay: Relaxant activity in potassium depolarized guinea pig ileum longitudinal smooth muscle assessed as inhibition of calcium-induced contraction at 5x10'-6 M relative to control; assay type: functional, Cavia porcellus; design: scale not given: the % may be the effect or the level left
IC50 [1] [µM],Ki [1] [µM],%max (Rattus norvegicus) [%],%max (Cavia porcellus [2]) [%],IC50 [3] [µM],Ki [3] [µM],%max (Cavia porcellus [4]) [%],IC50 [6] [µM],Ki [6] [µM],IC50 (Ileum [7]) [µM],EC50 [10] [µM],SMILES,%max (HEK293) [%],IC50 [5] [µM],Ki [5] [µM],Activity (Aorta [9]) [%],Activity [12] [%],other results
0.21,0.16,56,< 50,0.12,0.044,65,–,–,–,–,COC(=O)C1=C(C)NC(C)=C(C(=O)OC)C1c1c(-c2cc(OC)ccc2OC)nc2sccn12,< 50,–,–,–,–,–
0.24,0.17,98,91,0.078,0.017,76,1.43,0.51,0.046,2.63,CCOC(=O)C1=C(C)NC(C)=C(C(=O)OCC)C1c1c(-c2cc(OC)ccc2OC)nc2sccn12,94,0.86,0.3,29,93,Activity (Ileum [8]): 85%; Activity [11]: 88%; EC50 [13]: 1.16 µM
1020,340,60,< 50,0.12,0.042,95,–,–,–,–,COC(=O)C1=C(C)NC(C)=C(C(=O)OC)C1c1c(Cl)nc2sc(C)cn12,< 50,–,–,–,–,–
1.03,0.74,53,70,0.24,0.052,60,2.05,0.74,0.0023,1.06,COC(=O)C1=C(C)NC(C)=C(C(=O)OC)C1c1c(-c2ccsc2)nc2sccn12,65,0.49,0.15,11,47,Activity (Ileum [14]): 85%; Activity [15]: 87%
–,–,–,–,–,–,–,–,–,0.18,2.16,COC(=O)C1=C(C)NC(C)=C(C(=O)OC)C1c1c(-c2c(Cl)csc2Cl)nc2sccn12,–,–,–,–,74,Activity (Ileum [8]): 95%; Activity (Aorta [16]): 22%; Ratio EC50 [17]: 47; Activity [15]: 77%; EC50 [13]: 0.046 µM
–,–,–,–,–,–,–,–,–,9.69,7.49,COC(=O)C1=C(C)NC(C)=C(C(=O)OC)C1c1c(-c2ccncc2)nc2sc(C)cn12,–,–,–,4,–,Activity (Ileum [18]): 97%; Activity [19]: 93%; Activity [20]: 44%
–,–,–,50,0.065,0.023,53,3.32,1.16,–,–,CCCc1cn2c(C3C(C(=O)OC)=C(C)NC(C)=C3C(=O)OC)c(-c3c(OC)ccc(OC)c3[N+](=O)[O-])nc2s1,55,0.0044,0.0016,–,–,–
0.35,0.11,77,93,0.39,0.14,50,0.046,0.016,–,–,COC(=O)C1=C(C)NC(C)=C(C(=O)OC)C1c1c(-c2ccc(OC)c(OC)c2)nc2sccn12,55,0.062,0.023,–,–,–
–,–,–,–,–,–,–,–,–,0.96,–,COC(=O)C1=C(C)NC(C)=C(C(=O)OC)C1c1c(-c2ccncc2)nc2sccn12,–,–,–,14,–,Activity (Ileum [21]): 90%; Activity [11]: 25%; Activity [20]: 46%
38.6,13.9,52,< 50,0.14,0.049,91,–,–,–,–,COC(=O)C1=C(C)NC(C)=C(C(=O)OC)C1c1c(-c2ccccc2C(F)(F)F)nc2sccn12,< 50,–,–,–,–,–
